High-throughput results (PubChem BioAssay)
Rows were chosen to be rich in hits. Some 9.4% of all compounds tested hit in one or more screens of this group.
T cruzi inh = T. cruzi replication inhibition. T. cruzi beta-gal in NIH3T3, luminescence, 90 h. inhibition, % (no concentration beside the values). 1.4% of 300,000 active;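 active = mean inhibition across valid replicates above about 55%, limit read from the data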;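 also: signal also drops with host cell toxicity which is not excluded here; 0% = plate median of DMSO wells and 100% = zero luminescence signal; higher percent means less beta-gal luminescence so fewer parasites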
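Assay system: NIH/3T3 fibroblasts plus reporter T. cruzi. Amount: NIH/3T3 cells, 5,000 per well. Buffer or medium: DMEM, 2% fetal bovine serum. Doses: compound pinned at 50 nL/well, DMSO. Schedule: ≥90 h infection period, 3 h prior cell attachment. Signal: luminescent β-galactosidase signal after 60 min lysis. Read-out: parasite load inhibition, %.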
Beta apoptosis = blocks beta cell apoptosis | 0.8% of 300,000 active | INS-1E cytokine-induced death, ATP luminescence, 48 h; percent of positive-control rescue, neutral wells zero | AID 435005 | protection from apoptosis, % (test concentration not listed);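 active = Every replicate reaches about 75%, or at least half do and their mean reaches it too, limit read from the data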;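 also: 0% = cytokine-treated negative control wells and 100% = positive control rescue; higher means more ATP so stronger rescue from cytokine killing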
SKKanGAS inh = inhibitors of SKKanGAS S. pyogenes growth in kanamycin (SK-promoter or general growth effect). BacTiter-Glo, 6 h. inhibition, % at 7.5 µM. 1.3% of 300,000 active. AID 1662;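 active = mean replicate score, as percent of positive control median, at least 50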;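 also: strain carries kanamycin resistance gene driven by streptokinase promoter and grows in 40 µg/ml kanamycin; loss of luminescence reflects streptokinase promoter inhibition or plain growth inhibition; 0% = median of DMSO wells and 100% = positive control at its reference dose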
Mdm2 MdmX PPI = disrupts the human Mdm2-MdmX interaction; inhibition, % at 8 µM; 3% of 330,000 active; SaOS-2 split-luciferase Mdm2/MdmX complementation, luminescence; O15151+Q00987;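 active = inhibition of at least 50% at 8 µM in the primary screen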
Target sequence (O15151 whole entry, looked up): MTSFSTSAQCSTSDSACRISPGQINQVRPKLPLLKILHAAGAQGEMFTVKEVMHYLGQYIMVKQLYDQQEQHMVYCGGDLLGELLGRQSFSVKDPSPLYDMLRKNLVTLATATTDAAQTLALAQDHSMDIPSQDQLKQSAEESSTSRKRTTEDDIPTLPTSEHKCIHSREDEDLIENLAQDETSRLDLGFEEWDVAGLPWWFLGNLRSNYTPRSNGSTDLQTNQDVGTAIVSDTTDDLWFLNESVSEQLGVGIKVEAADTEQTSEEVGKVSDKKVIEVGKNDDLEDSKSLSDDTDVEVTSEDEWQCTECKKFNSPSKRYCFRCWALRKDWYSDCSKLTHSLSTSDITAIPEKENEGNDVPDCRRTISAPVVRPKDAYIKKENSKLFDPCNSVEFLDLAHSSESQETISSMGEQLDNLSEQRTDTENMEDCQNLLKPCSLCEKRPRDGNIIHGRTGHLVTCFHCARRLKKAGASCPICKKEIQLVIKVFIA
Target sequence (Q00987 whole entry, looked up): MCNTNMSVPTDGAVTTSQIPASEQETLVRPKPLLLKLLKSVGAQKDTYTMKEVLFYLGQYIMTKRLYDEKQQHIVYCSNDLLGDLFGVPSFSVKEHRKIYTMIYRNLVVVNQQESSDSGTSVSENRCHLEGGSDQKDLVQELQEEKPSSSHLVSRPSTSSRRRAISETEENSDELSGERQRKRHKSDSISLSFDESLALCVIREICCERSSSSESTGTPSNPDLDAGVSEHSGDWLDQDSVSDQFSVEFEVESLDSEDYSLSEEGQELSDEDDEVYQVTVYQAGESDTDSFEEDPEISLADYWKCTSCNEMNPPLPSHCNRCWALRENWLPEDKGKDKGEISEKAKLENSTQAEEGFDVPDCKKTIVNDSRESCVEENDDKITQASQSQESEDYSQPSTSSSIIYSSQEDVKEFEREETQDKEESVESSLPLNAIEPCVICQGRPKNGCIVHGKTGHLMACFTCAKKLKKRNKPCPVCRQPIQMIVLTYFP
Lmaj promast = reduces viability of Leishmania major promastigotes; resazurin fluorescence viability; 9% of 200,000 active; AID 1063; inhibition, % at 10 µM; in the data active = inhibition above about 50%;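 also: promastigotes grown with compound for 44 hours at 28 °C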
CSC inhib = blocks cancer stem cells; inhibition, % at 7.5 µM; AID 2717; 1.1% of 300,000 active; cancer stem cell-like cells viability, luminescence; in the data active = inhibition above about 75%; tested in HMLE shEcad cells
Mdm2-MdmX conf = confirmation of human Mdm2/MdmX interaction inhibitors; shares compounds with Mdm2 MdmX PPI; Mdm2-MdmX binding, luminescent assay; inhibition, % at 8 µM; 55% of 10,000 active; AID 489028; in the data active = inhibition above about 40%
FLuc counter = inhibits full-length luciferase, flagging false Mdm2/MdmX hits; shares compounds with Mdm2 MdmX PPI; SaOS-2 full-length luciferase counterscreen, luminescence; inhibition, % at 8 µM; 77% of 6,200 active; AID 504607;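 active = mean inhibition at 8 µM reaching about 37%, which flags the compound as non-specific, limit read from the data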;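 also: p53-null SaOS-2 cells with luciferase driven by a doxycycline-inducible promoter; compound on cells about two nights before reading with doxycycline added after day one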
An asterisk follows results filed as active; · = not tested or not shown.

SMILES	T cruzi inh	Beta apoptosis	SKKanGAS inh	Mdm2 MdmX PPI	Lmaj promast	CSC inhib	Mdm2-MdmX conf	others
CCN(CC)c1ccc(NC(=O)c2ccccn2)cc1S(=O)(=O)Nc1ccccc1OC	·	·	·	13.2	·	·	·
COc1cc(C(=O)OCC(=O)N2CCCC2)cc(OC)c1OC	-6.8	-2.5	-5.6	-11.6	-3.8	30.4	·
Cc1ccccc1-c1nnc(SCC(=O)NC2CCS(=O)(=O)C2)n1C (centres undefined)	·	-1.9	·	3.2	·	-6.8	·
CN1CCN(c2cc(N3CCN(C(=O)c4ccco4)CC3)c3c4c(onc24)-c2ccccc2C3=O)CC1	31.3	6.4	7.5	100.4*	·	13.8	74.0*	FLuc counter=24.3
NS(=O)(=O)c1ccc(CNC(=O)CNC(=O)c2ccc(Br)o2)cc1	-2.1	-4.0	0.8	-6.4	·	-11.6	·
O=C(Nc1ccccc1N1CCOCC1)c1ccc([N+](=O)[O-])o1	34.1	52.8	16.9	25.0	·	20.4	·
COc1ccccc1NC(=O)N1CCC(c2nc3cc(C)c(C)cc3[nH]2)CC1	41.5	14.7	3.7	56.7*	-1.7	67.2	69.7*	FLuc counter=72.3*
Cc1cc([N+](=O)[O-])nn1Cc1noc(C(=O)NCCc2ccccn2)n1	-2.9	-2.0	3.6	8.9	·	-18.0	·
COC(=O)c1sccc1-c1ccc(/C=N/OC(=O)c2cccs2)o1	-19.8	-4.8	0.6	2.4	·	-1.6	·
O=C(NCCN1CCN(C(=O)c2ccc(F)cc2)CC1)c1ccc(F)cc1	8.5	-0.5	-5.6	25.3	·	-5.6	·
COc1cc(C(=O)O/N=C(\N)c2cccc([N+](=O)[O-])c2)cc(OC)c1OC	13.2	·	-4.4	74.4*	·	-4.1	36.5	FLuc counter=102.8*
CCOc1ccc(-n2c(C)cc(C(=O)CCl)c2C)cc1	85.6*	35.9	-9.6	94.0*	100.4*	16.9	55.0*	FLuc counter=87.5*
COc1ccc(-c2csc(NC(=O)C3CCN(c4ncnc5sc(C)c(C)c45)CC3)n2)cc1OC	56.7*	112.5*	13.9	68.2*	·	26.8	67.8*	FLuc counter=45.2*
CCOC(=O)C1(CCCc2ccccc2)CCN(S(C)(=O)=O)CC1	-3.9	-6.1	0.9	-31.5	·	-12.2	·
CC(C)N=c1cc2n(-c3ccc(Cl)cc3)c3ccccc3nc-2cc1Nc1ccc(Cl)cc1	43.7	114.0*	98.1*	97.1*	·	104.2*	94.2*	FLuc counter=6.4
CC(=O)n1c2c(c3ccccc31)OC(N)=C(C#N)C2c1ccc(C(C)C)cc1 (centres undefined)	8.8	-13.0	12.3	59.0*	9.1	12.4	65.5*	FLuc counter=130.6*
CN(C)C=NC(=O)c1[nH]c2ccc(Cl)cc2c1-c1ccccc1	-3.5	-18.7	4.6	79.8*	·	66.4	34.7
COc1cccc(C(C[N+](=O)[O-])c2c(C)[nH]n(-c3ccccc3)c2=O)c1 (centres undefined)	-2.3	6.0	7.4	65.2*	·	-12.2	25.4
CCOc1ccccc1C(=O)Nc1ccc2nc(N3CCN(c4ncccn4)CC3)cc(C)c2c1	·	-5.2	·	95.8*	21.4	-2.3	84.2*	FLuc counter=51.1*
O=C(c1ccc(Br)o1)N1CCN(Cc2ccccc2Cl)CC1	-22.9	·	18.1	16.8	·	·	·
NC(=O)c1ccsc1NC(=O)COC(=O)CNC(=O)c1ccc(Cl)cc1	·	0.3	·	2.9	·	-11.6	·
COc1ccc(C2C(C(C)=O)=C(O)C(=O)N2c2nccs2)c(OC)c1 (centres undefined)	-2.9	-5.9	3.8	13.5	-2.3	-8.1	·
CCOc1cc(C(=O)O/N=C(\N)c2ccc([N+](=O)[O-])cc2)cc(OCC)c1OCC	25.5	-0.3	4.7	67.3*	-3.5	-12.3	45.8*	FLuc counter=91.7*
CC(=O)c1ccc(N2CCN(C(=O)/C=C/c3ccc4ccccc4n3)CC2)cc1	28.0	-2.6	9.7	68.6*	12.3	27.0	51.9*	FLuc counter=66.3*
COc1ccc(/C=N/N2CCOCC2)cc1O	-14.2	-2.1	-0.6	5.3	-1.5	-4.5	·
SMILES	T cruzi inh	Beta apoptosis	SKKanGAS inh	Mdm2 MdmX PPI	Lmaj promast	CSC inhib	Mdm2-MdmX conf	others
COc1cc(C)ccc1OCC(=O)OCC(=O)c1[nH]c(C)c(C(C)=O)c1C	·	1.5	·	-1.2	·	-8.9	·
CCc1nc(Sc2nnnn2-c2ccccc2)c2c3c(sc2n1)CCCC3	14.8	-7.7	0.7	93.5*	97.9*	16.2	83.9*	FLuc counter=52.4*
Cc1nn(-c2ccccc2)c(N)c1-c1ccccc1	-2.3	-2.7	0.8	-24.2	-7.0	6.6	·
O=C(NCCS(=O)(=O)N1CCN(c2ccccc2)CC1)C1CC1	-10.4	4.6	-8.6	26.3	·	1.4	·
O=C(O)[C@@H]1CCCN1C(=O)CCc1c[nH]c2ccccc12	-20.7	-1.4	-1.2	-3.2	·	-3.3	·
Cn1nc(-c2ccc(Cl)cc2)c2cc(C(=O)NC3CC3)sc21	-5.3	5.5	-12.5	58.9*	10.3	6.0	25.2
Cc1ccc(NC(=O)CC2OC(=O)c3ccccc32)cc1S(=O)(=O)N1CCOCC1 (centres undefined)	·	-2.1	·	6.9	·	·	·
CCc1noc(N)c1C(=O)Nc1ccc(Cl)cc1	8.7	-4.3	-1.0	11.5	·	-13.8	·
CC(C)(C)NC(=O)C(=O)NN=C1CCCCCCCCCCC1	-7.1	-2.4	-0.1	-19.0	0.7	10.2	·
Cc1ccc(S(=O)(=O)c2ncccc2[N+](=O)[O-])cc1	64.5*	50.5	0.4	89.8*	·	47.5	76.7*	FLuc counter=52.3*
Cc1cc(OCCn2cnc3ccccc3c2=O)ccc1[N+](=O)[O-]	4.2	7.2	-0.8	-0.1	-6.8	-4.6	·
CCCC(=O)NC(NC(=S)Nc1ccc(N=Nc2ccccc2)cc1)C(Cl)(Cl)Cl (centres undefined)	41.7	109.0*	10.2	86.2*	56.6*	119.1*	89.1*	FLuc counter=32.4
COc1ccc(/C=N/Nc2nnc(-c3ccccc3)c(=O)[nH]2)cc1	-19.2	·	-6.4	75.7*	0.0	-16.3	19.9
COc1ccc(Cc2nnc(NC(=O)c3cc(OC)cc(OC)c3)s2)cc1	1.3	-8.2	12.0	52.0*	·	58.1	46.1*	FLuc counter=86.1*
COc1ccc(-c2cc(C(=O)N/N=C/c3sccc3C)c3ccccc3n2)c(OC)c1	-19.6	11.3	8.6	88.2*	78.6*	48.7	87.4*	FLuc counter=31.4
O=C(O)COc1ccccc1/C=C1\SC(=S)N(c2cccnc2)C1=O	2.9	-0.9	1.5	18.9	·	10.7	·
N#Cc1ccc(OS(=O)(=O)c2ccc(-c3ccon3)s2)cc1	-8.8	6.0	-13.2	·	·	8.8	·
COc1cccc(-c2sc3ccccc3c2-c2ccc(OCCN(C)C)cc2)c1	·	20.0	·	100.5*	·	104.4*	25.2
COC(=O)c1ccccc1S(=O)(=O)N1CCCC(c2nc3c(nnn3Cc3ccc(C)cc3)c(=O)[nH]2)C1 (centres undefined)	5.9	-4.9	11.1	26.2	·	-15.0	·
